PubChem BioAssay
Records with an inconclusive call do not appear.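 The calls were made as follows, unless noted: active = viability at or below 27.92% in each of two runs, the all-compound median minus 4 SD; inconclusive = no clear call, values can overlap the other calls; inactive = the rest.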

Key:
[1] = S. cerevisiae growth inhibition in permissive medium (OD615), pilot counter-assay for S. cerevisiae lifespan shortening project, permissive growth control (AID 705;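 active = growth inhibition above 25% in both replicates, a cutoff set 3 SD above the mean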); conditions: OD615, 24 h, at 10 µM, stronger effect = higher value
How it was run: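 System – S. cerevisiae with engineered DeaD lifespan system · Buffer or medium – SC raffinose/galactose permissive medium · Schedule – cells pre-grown 4 h, then 24 h compound exposure, 30 °C humidified · Technique – culture turbidity as optical density at 615 nm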

[2] = S. cerevisiae growth inhibition in restrictive medium, OD615, pilot screen, restrictive growth control, yeast lifespan reduction project (AID 706;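 active = growth inhibition above a set limit, 3 SD over mean compound inhibition, in both replicates, cut at about 43% in these data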;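 also: modified DeaD lifespan yeast strain shifted to restrictive glucose medium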); conditions: OD615, 48 h, at 10 µM, stronger effect = higher value
How it was run: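 Material: engineered S. cerevisiae DeaD strain / Medium: glucose-based CSMM-D restrictive medium / Compound: single dose of 10 µM compound final, 0.25% DMSO / Timing: 4 h pre-incubation, 48 h exposure at 30 °C / Technique: OD615 absorbance reading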

[3] = doxorubicin toxicity protection in MRP-1 cells – H69AR cells, CellTiter-Glo, duplicate, MRP-1 activator project, pilot screen (AID 807;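 active = viability increase at or above a cutoff of the median across tested compounds plus 3 SD, cut at about 8.5% in these data, passing the limit was not always enough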;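 also: compound pretreatment 18-22 h then 72 h combined with doxorubicin; 0% = doxorubicin alone and 100% = vehicle without doxorubicin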); conditions: H69AR viability with doxorubicin, CellTiter-Glo luminescence; at 10 µM; stronger effect = higher value
[4] = viability of HCT116 without oncogenic beta-catenin – human colon tumor cells, pilot screen (AID 823;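 active = cell viability at or below a set limit in both duplicate runs, the limit being the all-compound median minus 4 SD, cut at about 23% in these data, passing the limit was not always enough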;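 also: 0% = wells killed by 20 µM Hyamine and 100% = untreated DMSO cell wells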); conditions: HCT116 beta-catenin knockout viability, CellTiter-Glo, 60 h; at 10 µM; stronger effect = lower value
[5] = viability of PTEN-null HCT116 cells – cell-based, HCT116 clonal line, CellTiter-Glo, pilot screen (AID 824); conditions: HCT116 PTEN-deleted viability, 60 h, at 10 µM, stronger effect = lower value;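 also: 0% = 20 µM Hyamine control and 100% = vehicle cell control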
[6] = RAM pathway blockade in budding yeast – dse1pr::URA3 reporter, 5-FOA selection, pilot screen (AID 869;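 active = inhibition over a set limit, the all-compound mean plus 3 SD, in both replicate runs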;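 also: 0% = DMSO wells with no growth and 100% = 10 µM 1-NA-PP1 with full growth; RAM network block rescues cells from 5-FOA so hits raise OD615 growth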); conditions: S. cerevisiae dse1pr::URA3 5-FOA growth, OD615, 2 d; at 10 µM; stronger effect = higher value; strain carries analog-sensitive mutant Cbk1 kinase
[7] = RAM signaling pathway blockade in yeast – S. cerevisiae, Pdr1DBD-CYC8 efflux-inhibited sensitized strain, primary screen (AID 1298;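 active = RAM network inhibition above 8.4% in each of two replicates, 3 SD over the compound average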;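 also: 0% = DMSO untreated cells without growth and 100% = 10 µM 1-NA-PP1 full growth; higher means more yeast growth rescued from 5-FOA killing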); conditions: S. cerevisiae cbk1-as DSE1-URA3 strain, 5-FOA growth OD615, 2 d; at 50 µM; stronger effect = higher value

Cn1c(SCCSc2nnc(-c3ccccc3)n2C)nnc1-c1ccccc1
inactive: growth inhibition [1] -12.1% | growth inhibition [2] 8.02% | viability increase [3] -0.26% | viability [4] 97.4% | viability [5] 93.8% | inhibition [6] 1.62% | RAM network inhibition [7] 5.17%

CC(=O)CCC(=O)NCCc1ccccc1F
inactive: growth inhibition [1] -5.29% | growth inhibition [2] 9.55% | viability increase [3] 0.02% | viability [4] 94.8% | viability [5] 97.2% | inhibition [6] 0.02% | RAM network inhibition [7] 0.25%

CC(C)(C)C1CCc2c(sc(NC(=O)c3cc(C4CC4)on3)c2C#N)C1 (configuration not stated)
inactive: growth inhibition [1] -2.48% | growth inhibition [2] -5.6% | viability increase [3] -1.27% | viability [4] 96.8% | viability [5] 90.5% | inhibition [6] 3.56% | RAM network inhibition [7] 2.83%

COc1ccc(C(=S)N(C)C)cc1OC
inactive: growth inhibition [1] 11.9% | growth inhibition [2] 16.9% | viability increase [3] -0.25% | viability [4] 98.8% | viability [5] 98.6% | inhibition [6] 3.66% | RAM network inhibition [7] 1.53%

CC(=O)c1ccc(OCCCC(=O)NCC(c2ccco2)N(C)C)cc1 (configuration not stated)
inactive: growth inhibition [1] 4.54% | growth inhibition [2] -0.015% | viability increase [3] -4.73% | viability [4] 68.9% | viability [5] 85.3% | inhibition [6] 0.755% | RAM network inhibition [7] 1.98%

COc1ccc(N2CCN(C3CC(=O)N(C)C3=O)CC2)cc1 (configuration not stated)
inactive: growth inhibition [1] -3.33% | growth inhibition [2] 2.79% | viability increase [3] -0.79% | viability [4] 103% | viability [5] 100% | inhibition [6] 1.95% | RAM network inhibition [7] 4.13%

OC(CN1c2ccccc2Sc2ccccc21)Cn1nnc2ccccc21 (configuration not stated)
inactive: growth inhibition [1] -4.44% | growth inhibition [2] -9.12% | viability increase [3] -6.85% | viability [4] 72% | viability [5] 66.2% | inhibition [6] 1.69% | RAM network inhibition [7] 10.2%

Cc1ccccc1C(=O)NCCN=C1NS(=O)(=O)c2ccccc21
inactive: growth inhibition [1] -7.76% | growth inhibition [2] 10.5% | viability increase [3] 0.1% | viability [4] 113% | viability [5] 103% | inhibition [6] 0.69% | RAM network inhibition [7] 1.88%

Cc1ccc(C(=O)Nc2cccc(C(=O)O)c2)cc1S(=O)(=O)N1CCCCC1
inactive: growth inhibition [1] 5.02% | growth inhibition [2] 11.4% | viability increase [3] 0.18% | viability [4] 96% | viability [5] 100% | inhibition [6] 1.35% | RAM network inhibition [7] 0.1%

COc1cc(C2NC(=O)N(C)C3=C2C(=O)CCC3)cc(OC)c1OC (configuration not stated)
inactive: growth inhibition [1] -3.03% | growth inhibition [2] -17.1% | viability increase [3] -0.05% | viability [4] 104% | viability [5] 99% | inhibition [6] 2.73% | RAM network inhibition [7] 4.71%

CCc1ccc(S(=O)(=O)NCc2csc(-c3cccnc3)n2)s1
inactive: growth inhibition [1] -13.1% | growth inhibition [2] 1.16% | viability increase [3] -0.39% | viability [4] 103% | viability [5] 101% | inhibition [6] 2.68% | RAM network inhibition [7] 2.28%

Cc1nnc(NC(=O)CSc2nc3c(c(=O)n2CCc2ccccc2)SC(C)C3)s1 (configuration not stated)
inactive: growth inhibition [1] -9.82% | growth inhibition [2] -15.6% | viability increase [3] 0.33% | viability [4] 101% | viability [5] 103% | inhibition [6] 3.13% | RAM network inhibition [7] 6.06%

CCN(CC)CCN=C1CCCc2ccccc2N1
inactive: growth inhibition [1] -1.96% | growth inhibition [2] 5.53% | viability increase [3] -2.11% | viability [4] 86.9% | viability [5] 87% | inhibition [6] 2.3% | RAM network inhibition [7] 0.67%

COc1c(C)cc(Br)cc1C(=O)Nc1cccc(-c2nc3ncccc3o2)c1
inactive: growth inhibition [1] -0.485% | growth inhibition [2] 15% | viability increase [3] -4.84% | viability [4] 55.6% | viability [5] 46.5% | inhibition [6] 2.24% | RAM network inhibition [7] 7.82%

Cc1ccc(S(=O)(=O)N2CCCC(C(=O)O)C2)s1 (configuration not stated)
inactive: growth inhibition [1] -4.2% | growth inhibition [2] -4.86% | viability increase [3] 1.27% | viability [4] 97% | viability [5] 99.6% | inhibition [6] 0.59% | RAM network inhibition [7] -1.67%

CS(=O)(=O)N1CCN(Cc2ccccc2C(F)(F)F)CC1
inactive: growth inhibition [1] -19.1% | growth inhibition [2] -5.12% | viability increase [3] 0.93% | viability [4] 91.1% | viability [5] 94% | inhibition [6] -0.185% | RAM network inhibition [7] 6.47%

Cc1cc(C)c2c(n1)nn1c(C)c(CCC(=O)NCc3ccco3)c(C)nc21
inactive: growth inhibition [1] 3.4% | growth inhibition [2] 1.73% | viability increase [3] -4.82% | viability [4] 89.8% | viability [5] 94.8% | inhibition [6] 0.545% | RAM network inhibition [7] 2.09%

COc1ccc2nc(N3CCCC(C(=O)NCCCN4CCN(C)CC4)C3)sc2c1 (configuration not stated)
inactive: growth inhibition [1] -5.12% | growth inhibition [2] -11.4% | viability increase [3] -2.35% | viability [4] 96.9% | viability [5] 89.5% | inhibition [6] 1.98% | RAM network inhibition [7] 8.59%

Nc1ccc(-c2nc3ccccc3[nH]2)cc1
inactive: growth inhibition [1] -6.98% | growth inhibition [2] -10.1% | viability increase [3] -3.12% | viability [4] 97.3% | viability [5] 87.8% | inhibition [6] 2.31% | RAM network inhibition [7] 4.57%

COc1ccc(-n2c(SCC(=O)Nc3ccccc3)nc3c(c2=O)SCC3)cc1
inactive: growth inhibition [1] -1.34% | growth inhibition [2] 0.23% | viability increase [3] 3.8% | viability [4] 101% | viability [5] 96% | inhibition [6] 0.755% | RAM network inhibition [7] 9.27%

COc1cc(CN2CCN(CCOCCO)CC2)cc(OC)c1OC
inactive: growth inhibition [1] -9.5% | growth inhibition [2] -8.52% | viability increase [3] 0.51% | viability [4] 94.5% | viability [5] 96.8% | inhibition [6] 1.11% | RAM network inhibition [7] 4.96%

OCCn1c(SCCOc2ccccc2F)nc2ccccc21
inactive: growth inhibition [1] -4.44% | growth inhibition [2] -1.06% | viability increase [3] -3.24% | viability [4] 91.5% | viability [5] 88.4% | inhibition [6] 2.67% | RAM network inhibition [7] 2.71%

CCn1nc(C(=O)OCC(=O)c2ccc3c(c2)OCCO3)c2ccccc2c1=O
inactive: growth inhibition [1] -8.66% | growth inhibition [2] -8.03% | viability increase [3] -3.31% | viability [4] 89.9% | viability [5] 90.3% | inhibition [6] 1.78% | RAM network inhibition [7] 3.16%

O=C(c1nnc(Cc2ccc(Cl)cc2)o1)N1CCOCC1
inactive: growth inhibition [1] -7.58% | growth inhibition [2] 1.76% | viability increase [3] -0.86% | viability [4] 105% | viability [5] 107% | inhibition [6] 1.23% | RAM network inhibition [7] 0.99%

CCc1nnc(NC(=O)c2ccc(OC)cc2OC)s1
inactive: growth inhibition [1] 16.6% | growth inhibition [2] 3.21% | viability increase [3] -1.32% | viability [4] 109% | viability [5] 102% | inhibition [6] 1.68% | RAM network inhibition [7] 2.76%

COCC(=O)NCCc1nc2ccccc2[nH]1
inactive: growth inhibition [1] -0.385% | growth inhibition [2] 1.45% | viability increase [3] -2.27% | viability [4] 98.7% | viability [5] 99.1% | inhibition [6] -0.325% | RAM network inhibition [7] 0.89%

O=c1cc(-c2ccccc2Cl)c2c([nH]1)CCC2
inactive: growth inhibition [1] -9.7% | growth inhibition [2] 0.91% | viability increase [3] -2.8% | viability [4] 94.5% | viability [5] 87.2% | inhibition [6] 1.71% | RAM network inhibition [7] 0.26%

Cc1noc(C(=O)Nc2sc3c(c2C#N)CCC3)c1Cl
inactive: growth inhibition [1] -6.86% | growth inhibition [2] 2.54% | viability increase [3] -1.69% | viability [4] 65.8% | viability [5] 55.6% | inhibition [6] 1.84% | RAM network inhibition [7] 2.59%

Cn1c(=O)cc(N2CCCCC2)[nH]c1=O
inactive: growth inhibition [1] -15.3% | growth inhibition [2] -7.48% | viability increase [3] -0.1% | viability [4] 111% | viability [5] 97% | inhibition [6] 1.59% | RAM network inhibition [7] -0.8%

CCC(=O)N1CCc2cc(Br)cc(S(=O)(=O)N3CCN(C(=O)c4ccco4)CC3)c21
inactive: growth inhibition [1] -4.72% | growth inhibition [2] -21.7% | viability increase [3] -1.56% | viability [4] 91.6% | viability [5] 95.4% | inhibition [6] 2.48% | RAM network inhibition [7] 1.88%

COc1ccc(-c2cc(C(F)F)n3ncc(C(=O)NCCCN4CCCC4=O)c3n2)cc1
inactive: growth inhibition [1] -3.45% | growth inhibition [2] -7.12% | viability increase [3] -4.32% | viability [4] 78.5% | viability [5] 73.5% | inhibition [6] -0.515% | RAM network inhibition [7] 3.32%

CN1C(=O)/C(=C2\SC(=S)N(C(CCC(=O)O)C(=O)O)C2=O)c2ccccc21 (configuration not stated)
inactive: growth inhibition [1] 2.35% | growth inhibition [2] -1.85% | viability increase [3] -2.67% | viability [4] 107% | viability [5] 98.8% | inhibition [6] 1.11% | RAM network inhibition [7] 0.96%

COCc1cc(C)nc(N2CCN(c3ccccc3)CC2)c1C#N
inactive: growth inhibition [1] -15.6% | growth inhibition [2] -7.64% | viability increase [3] 0.13% | viability [4] 86.3% | viability [5] 81.9% | inhibition [6] 2.28% | RAM network inhibition [7] 6.31%

O=C(CCS(=O)CCC(=O)NCc1ccccc1)NCc1ccccc1
inactive: growth inhibition [1] -2.28% | growth inhibition [2] 6.21% | viability increase [3] -0.32% | viability [4] 97.9% | viability [5] 102% | inhibition [6] 0.92% | RAM network inhibition [7] 4.15%

O=C(CC1c2ccccc2Oc2ccccc21)N1CCN(c2ccccn2)CC1
inactive: growth inhibition [1] -16.3% | growth inhibition [2] -10.3% | viability increase [3] -3.24% | viability [4] 71.6% | viability [5] 70.5% | inhibition [6] 1.08% | RAM network inhibition [7] 4.78%

CC(C)(C)NCCCCOc1ccc(F)cc1
inactive: growth inhibition [1] 0.455% | growth inhibition [2] -1.1% | viability increase [3] 0.34% | viability [4] 99.3% | viability [5] 101% | inhibition [6] 1.71% | RAM network inhibition [7] 1.66%
